Where “and” joins values, the source holds several entries; their conditions need not be identical. Identical values can stand only once.
Experiments:
Format in all cases: toxicity, cell-based
Fibroblast [1] = experiment: Multiplex assay against human fibroblast; conditions: 1 µM, compound concentration 1 uM
Summary of the method: (§1)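 Per cents of healthy-nucleus cells form the tubulin, mitochondrial-mass and membrane-permeability phenotype values. Live cells were stained at seeding with Hoechst33342, BioTracker Green Microtubule Cytoskeleton Dye, MitoTracker Red and Annexin V Alexa Fluor 680. After compound addition they were imaged on a CQ1 microscope at 37°C and 5% CO2, and CellPathfinder machine-learning gating split them into Hoechst high-intensity objects or normal cells, normal cells into healthy, pyknosed or fragmented nuclei, and pyknosed cells into mitotic or apoptotic.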

HEK-293T [2] = experiment: Multiplex assay against HEK293T; conditions: human, 1 µM, compound concentration 1 uM; summary of the method: as §1
U2OS [3] = experiment: Multiplex assay against U2OS; conditions: human, 1 µM, compound concentration 1 uM; summary of the method: as §1
HEK-293T [4] = experiment: Incucyte cell viability with HEK293T; conditions: human, 10 µM, compound concentration 10 uM; further: filed as whole numbers so only -1 and 0 and 1 occur
Fibroblast [5] = experiment: Incucyte cell viability with human fibroblast; conditions: 10 µM, compound concentration 10 uM; further: filed as whole numbers so only -1 and 0 and 1 occur
U2OS [6] = experiment: Incucyte cell viability with U2OS; conditions: human, 10 µM, compound concentration 10 uM; further: filed as whole numbers so only -1 and 0 and 1 occur
[7] = 0 h, replicate number 2, timepoint 0 hours
[8] = 6 h, replicate number 1, timepoint 6 hours
[9] = 12 h, replicate number 1, timepoint 12 hours
[10] = 18 h, replicate number 1, timepoint 18 hours
[11] = 24 h, replicate number 1, timepoint 24 hours

## C[C@]1(O)C[C@@H](c2nc(-c3ccc4ccc(-c5ccccc5)nc4c3)c3c(N)nccn32)C1 [LINSITINIB]
Fibroblast [1]; 12 h, replicate 1
  Population Apoptotic (%): 56% and 93%
  Population Fragmented Nuclei (%): 43% and 32%
  Population Healthy Nuclei (%): 44% and 50%
  Population Hoechst High Intensity Objects (%): 18% and 12%
  Population Membrane Permeable-Phenotype (%): 13% and 8%
  Population Mitochondria Different-Phenotype (%): 1%
  Population Normal (%): 81% and 87%
  Population Pyknosed Nuclei (%): 11% and 17%
  Total Cell Count: 345 and 206
Fibroblast [1]; 12 h, replicate 2
  Population Apoptotic (%): 40% and 66%
  Population Fragmented Nuclei (%): 56% and 76%
  Population Healthy Nuclei (%): 31% and 18%
  Population Hoechst High Intensity Objects (%): 45% and 43%
  Population Membrane Permeable-Phenotype (%): 0% and 9%
  Population Mitotic Cells (%): 60% and 33%
  Population Normal (%): 54% and 56%
  Population Pyknosed Nuclei (%): 12% and 5%
  Total Cell Count: 75 and 105
Fibroblast [1]; 24 h, replicate 1
  Population Apoptotic (%): 52% and 80%
  Population Fragmented Nuclei (%): 47% and 33%
  Population Healthy Nuclei (%): 44% and 51%
  Population Hoechst High Intensity Objects (%): 22% and 12%
  Population Membrane Permeable-Phenotype (%): 9%
  Population Mitochondria Different-Phenotype (%): 2% and 4%
  Population Mitotic Cells (%): 47% and 20%
  Population Normal (%): 77% and 87%
  Population Pyknosed Nuclei (%): 8% and 14%
  Total Cell Count: 364 and 202
Fibroblast [1]; 24 h, replicate 2
  Population Apoptotic (%): 50%
  Population Fragmented Nuclei (%): 58% and 75%
  Population Healthy Nuclei (%): 37% and 21%
  Population Hoechst High Intensity Objects (%): 33% and 52%
  Population Membrane Permeable-Phenotype (%): 21% and 18%
  Population Mitotic Cells (%): 50%
  Population Normal (%): 66% and 47%
  Population Pyknosed Nuclei (%): 3%
  Total Cell Count: 77 and 109
HEK-293T [2]; 12 h, replicate 1
  Population Apoptotic (%): 31% and 29%
  Population Fragmented Nuclei (%): 19% and 26%
  Population Healthy Nuclei (%): 45% and 44%
  Population Hoechst High Intensity Objects (%): 33% and 19%
  Population Membrane Permeable-Phenotype (%): 11% and 4%
  Population Mitochondria Different-Phenotype (%): 17% and 6%
  Population Mitotic Cells (%): 68% and 70%
  Population Normal (%): 66% and 80%
  Population Pyknosed Nuclei (%): 35% and 28%
  Total Cell Count: 588 and 493
HEK-293T [2]; 12 h, replicate 2
  Population Apoptotic (%): 18% and 11%
  Population Fragmented Nuclei (%): 4% and 8%
  Population Healthy Nuclei (%): 83% and 86%
  Population Hoechst High Intensity Objects (%): 14% and 5%
  Population Membrane Permeable-Phenotype (%): 5% and 1%
  Population Mitotic Cells (%): 81% and 88%
  Population Normal (%): 85% and 94%
  Population Pyknosed Nuclei (%): 11% and 4%
  Total Cell Count: 891 and 1486
HEK-293T [2]; 24 h, replicate 1
  Population Apoptotic (%): 31% and 26%
  Population Fragmented Nuclei (%): 22% and 26%
  Population Healthy Nuclei (%): 53% and 56%
  Population Hoechst High Intensity Objects (%): 27% and 13%
  Population Membrane Permeable-Phenotype (%): 7% and 5%
  Population Mitochondria Different-Phenotype (%): 29% and 10%
  Population Mitotic Cells (%): 68% and 73%
  Population Normal (%): 72% and 86%
  Population Pyknosed Nuclei (%): 23% and 16%
  Total Cell Count: 525 and 479
HEK-293T [2]; 24 h, replicate 2
  Population Fragmented Nuclei (%): 10%
  Population Healthy Nuclei (%): 82% and 71%
  Population Hoechst High Intensity Objects (%): 18% and 6%
  Population Membrane Permeable-Phenotype (%): 8% and 4%
  Population Mitotic Cells (%): 80% and 93%
  Population Normal (%): 81% and 93%
  Population Pyknosed Nuclei (%): 6% and 2%
  Total Cell Count: 1000 and 2217
U2OS [3]; 12 h, replicate 1
  Population Apoptotic (%): 57% and 35%
  Population Fragmented Nuclei (%): 10% and 3%
  Population Healthy Nuclei (%): 79% and 85%
  Population Hoechst High Intensity Objects (%): 2% and 4%
  Population Mitochondria Different-Phenotype (%): 17% and 28%
  Population Mitotic Cells (%): 42% and 64%
  Population Normal (%): 97% and 95%
  Population Pyknosed Nuclei (%): 9% and 11%
  Population Tubulin-Different-Phenotype (%): 50%
  Total Cell Count: 132 and 196
U2OS [3]; 12 h, replicate 2
  Population Apoptotic (%): 50% and 33%
  Population Fragmented Nuclei (%): 13% and 5%
  Population Healthy Nuclei (%): 81% and 89%
  Population Hoechst High Intensity Objects (%): 8% and 19%
  Population Membrane Permeable-Phenotype (%): 39% and 16%
  Population Mitochondria Different-Phenotype (%): 16% and 25%
  Population Mitotic Cells (%): 50% and 66%
  Population Normal (%): 91% and 80%
  Population Pyknosed Nuclei (%): 5% and 4%
  Population Tubulin-Different-Phenotype (%): 45% and 28%
  Total Cell Count: 83 and 65
U2OS [3]; 24 h, replicate 1
  Population Apoptotic (%): 48% and 53%
  Population Fragmented Nuclei (%): 4%
  Population Healthy Nuclei (%): 76% and 87%
  Population Membrane Permeable-Phenotype (%): 23% and 8%
  Population Mitochondria Different-Phenotype (%): 20% and 22%
  Population Mitotic Cells (%): 51% and 46%
  Population Normal (%): 94% and 98%
  Population Pyknosed Nuclei (%): 11% and 8%
  Population Tubulin-Different-Phenotype (%): 41% and 33%
  Total Cell Count: 180 and 194
U2OS [3]; 24 h, replicate 2
  Population Fragmented Nuclei (%): 12% and 8%
  Population Healthy Nuclei (%): 79% and 84%
  Population Membrane Permeable-Phenotype (%): 27% and 13%
  Population Mitochondria Different-Phenotype (%): 19% and 28%
  Population Mitotic Cells (%): 60% and 100%
  Population Normal (%): 95% and 86%
  Population Pyknosed Nuclei (%): 7%
  Population Tubulin-Different-Phenotype (%): 28% and 38%
  Total Cell Count: 114 and 78
HEK-293T [4]; [7]
  Growth Rate: 1
HEK-293T [4]; [8]
  Growth Rate: 0
HEK-293T [4]; [9]
  Growth Rate: 0
HEK-293T [4]; [10]
  Growth Rate: 0
HEK-293T [4]; [11]
  Growth Rate: 0
Fibroblast [5]; [7]
  Growth Rate: 0
Fibroblast [5]; [8]
  Growth Rate: 1
Fibroblast [5]; [9]
  Growth Rate: 1
Fibroblast [5]; 18 h, replicate number 2, timepoint 18 hours
  Growth Rate: 1
Fibroblast [5]; [11]
  Growth Rate: 1
U2OS [6]; 0 h, replicate number 1, timepoint 0 hours
  Growth Rate: 1
U2OS [6]; [8]
  Growth Rate: 0
U2OS [6]; [9]
  Growth Rate: 0
U2OS [6]; [10]
  Growth Rate: 0
U2OS [6]; [11]
  Growth Rate: 0

Source: ChEMBL document CHEMBL4689842, “EUbOPEN Chemogenomics Library wave 1” (2021)
